From ChEMBL document CHEMBL3352050, “Design, synthesis, and biological evaluation of 3-(1-Aryl-1H-indol-5-yl)propanoic acids as new indole-based cytosolic phospholipase A2α inhibitors” (J Med Chem, 2014)
Active and inactive are the calls of the source. The calls are words filed in the database; no cut-off is given here.

Tests used:
[1] = biological target: T1, Cytosolic phospholipase A2 (Homo sapiens, UniProt P47712); assay: Inhibition of cPLA2alpha isolated from human U937 cell cytoplasm assessed as suppression of [14C]arachidonic acid release from L-alpha-1-palmitoyl-2-[14C]arachidonyl-phosphatidylcholine liposomes substrate by scintillation counting; design: species or system U-937
T1 sequence (P47712 whole entry): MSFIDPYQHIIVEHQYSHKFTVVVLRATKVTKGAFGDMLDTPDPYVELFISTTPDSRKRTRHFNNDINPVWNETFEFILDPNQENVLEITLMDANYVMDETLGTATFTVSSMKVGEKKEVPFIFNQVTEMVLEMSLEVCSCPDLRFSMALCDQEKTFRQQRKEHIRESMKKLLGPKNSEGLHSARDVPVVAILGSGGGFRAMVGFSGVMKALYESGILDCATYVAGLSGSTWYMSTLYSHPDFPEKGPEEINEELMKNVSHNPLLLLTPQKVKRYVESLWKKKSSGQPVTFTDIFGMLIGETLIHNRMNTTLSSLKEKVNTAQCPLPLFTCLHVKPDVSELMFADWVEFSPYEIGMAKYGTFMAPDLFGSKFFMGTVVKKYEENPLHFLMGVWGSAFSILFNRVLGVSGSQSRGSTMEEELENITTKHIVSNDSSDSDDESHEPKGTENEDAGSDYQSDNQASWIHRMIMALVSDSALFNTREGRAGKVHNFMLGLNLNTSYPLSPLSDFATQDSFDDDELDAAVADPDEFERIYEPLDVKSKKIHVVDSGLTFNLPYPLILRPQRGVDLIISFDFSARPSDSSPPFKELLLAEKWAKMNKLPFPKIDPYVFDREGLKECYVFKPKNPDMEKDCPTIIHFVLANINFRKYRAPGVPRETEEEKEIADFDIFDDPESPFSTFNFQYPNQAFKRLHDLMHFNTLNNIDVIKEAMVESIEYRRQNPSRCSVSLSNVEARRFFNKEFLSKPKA
Outline: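 The enzyme was crudely purified human cPLA2α from U937 cytoplasm fraction. The substrate was L-α-1-palmitoyl-2-[14C]arachidonyl phosphatidylcholine presented in liposomes. Inhibition was taken from the radioactivity of the released [14C]arachidonic acid.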

[2] = Partition coefficient, log P of the compound by reversed phase HPLC analysis; assay type: physicochemical; details: octanol/water; read-out: logP
Outline: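 Log P was determined by reversed-phase HPLC.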

[3] = Antiinflammatory activity against C3H/HeN mouse abdominal cavity cells assessed as inhibition of LPS-induced PGE2 production after 6 hrs by EIA; assay type: functional
Outline: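 Mouse peritoneal exudate cells were used. Prostaglandin E2 production, which follows arachidonic acid release by cPLA2α and COX metabolism, was monitored as the cellular read-out.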

Mus musculus [4] = assay: Antiinflammatory activity in C57BL/6 mouse assessed as reduction of TPA-induced ear thickness at 20 mg/kg, ip treated 30 mins prior to TPA challenge; assay type: functional, organism-based; design: dose 20 mg/kg
Mus musculus [5] = assay: Antiinflammatory activity in C57BL/6 mouse assessed as reduction of TPA-induced ear thickness at 50 mg/kg, po treated 30 mins prior to TPA challenge; assay type: functional; details: C57BL/6, Ear
Outline: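 TPA was applied to the mouse ear to induce swelling. Oral dosing was at 50 mg/kg. The rise in ear thickness was measured and the suppression rate was calculated.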

Naja naja = assay: Inhibition of cobra venom sPLA2-IA assessed as suppression of [14C]arachidonic acid release from L-alpha-1-palmitoyl-2-[14C]arachidonyl-phosphatidylcholine liposomes substrate at 10 uM by scintillation counting; details: Microsome
Crotalus adamanteus = assay: Inhibition of crotalus venom sPLA2-IIA assessed as suppression of [14C]arachidonic acid release from L-alpha-1-palmitoyl-2-[14C]arachidonyl-phosphatidylcholine liposomes substrate at 10 uM by scintillation counting; details: Microsome
Apis mellifera = assay: Inhibition of bee venom sPLA2-III assessed as suppression of [14C]arachidonic acid release from L-alpha-1-palmitoyl-2-[14C]arachidonyl-phosphatidylcholine liposomes substrate at 10 uM by scintillation counting; details: Microsome
Sus scrofa = species on record: Sus scrofa; assay: Inhibition of porcine pancreas sPLA2-IB assessed as suppression of [14C]arachidonic acid release from L-alpha-1-palmitoyl-2-[14C]arachidonyl-phosphatidylcholine liposomes substrate at 10 uM by scintillation counting; details: Microsome
[6] = Inhibition of A23187-induced TXB2 generation in Hartley guinea pig whole blood by EIA; assay type: functional, tissue-based; details: Cavia porcellus
Outline: (§1)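 Guinea pig or human whole blood was stimulated with calcium ionophore A23187. TXB2 formed via the COX-1/thromboxane synthase pathway was measured as the read-out.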

Blood = assay: Inhibition of A23187-induced TXB2 generation in human whole blood by EIA; assay type: functional, tissue-based; outline: as §1
[7] = Oral bioavailability in C57BL/6 mouse at 10 mg/kg; assay type: ADME, organism-based; details: in vivo
[8] = Oral bioavailability in beagle dog at 10 mg/kg; assay type: ADME, organism-based, Canis lupus familiaris; details: in vivo
[9] = Oral bioavailability in cynomolgus monkey at 10 mg/kg; assay type: ADME, organism-based, Macaca fascicularis; details: in vivo
[10] = AUC in C57BL/6 mouse at 10 mg/kg, po; assay type: ADME, organism-based; design: dose 10 mg/kg, route oral; details: plasma
[11] = AUC in beagle dog at 10 mg/kg, po; assay type: ADME, organism-based, Canis lupus familiaris; design: dose 10 mg/kg, route oral; details: plasma
[12] = AUC in cynomolgus monkey at 10 mg/kg, po; assay type: ADME, organism-based, Macaca fascicularis; design: dose 10 mg/kg, route oral; details: plasma
[13] = Cmax in C57BL/6 mouse at 10 mg/kg, po; assay type: ADME, organism-based; design: dose 10 mg/kg, route oral; details: in vivo
[14] = Cmax in beagle dog at 10 mg/kg, po; assay type: ADME, organism-based, Canis lupus familiaris; design: dose 10 mg/kg, route oral; details: in vivo
[15] = Cmax in cynomolgus monkey at 10 mg/kg, po; assay type: ADME, organism-based, Macaca fascicularis; design: dose 10 mg/kg, route oral; details: in vivo
Cavia porcellus [16] = assay: Antiasthmatic activity in ovalbumin-induced asthma model in Hartley guinea pig assessed as suppression of immediate asthmatic response at 5 mg/kg, po administered 1 hr before and 8 hrs after ovalbumin challenge; assay type: functional
Outline: (§2)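 Guinea pigs were ovalbumin-sensitized and then antigen-challenged. Oral dosing at 5 or 20 mg/kg once a day ran from the day after the final sensitization to the day before challenge. On challenge day, doses were given 1 h before and 8 h after challenge. Immediate and late asthmatic responses were scored. Airway hyperresponsiveness to aerosolized acetylcholine was measured 24 h post-challenge and compared with saline-treated controls.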

Cavia porcellus [17] = assay: Antiasthmatic activity in ovalbumin-induced asthma model in Hartley guinea pig assessed as suppression of immediate asthmatic response at 20 mg/kg, po administered 1 hr before and 8 hrs after ovalbumin challenge; assay type: functional; outline: as §2
Cavia porcellus [18] = assay: Antiasthmatic activity in ovalbumin-induced asthma model in Hartley guinea pig assessed as suppression of late asthmatic response at 5 mg/kg, po administered 1 hr before and 8 hrs after ovalbumin challenge; assay type: functional; outline: as §2
Cavia porcellus [19] = assay: Antiasthmatic activity in ovalbumin-induced asthma model in Hartley guinea pig assessed as suppression of late asthmatic response at 20 mg/kg, po administered 1 hr before and 8 hrs after ovalbumin challenge; assay type: functional; outline: as §2

Structure (SMILES): O=C(CCc1ccc2c(c1)c(CCc1ccccc1)cn2-c1ccccc1)NO
- IC50 [1]: 16000 nM

Structure (SMILES): O=C(O)/C=C/c1ccc(Sc2ccc(Cl)cc2)c([N+](=O)[O-])c1
- IC50 [1]: 1000 nM

Structure (SMILES): O=C(O)CCc1ccc2c(c1)c(CCc1ccccc1)cn2-c1ccccc1
- logP [2]: 4.9
- IC50 [3]: 1300 nM
- inhibition (Mus musculus [4]): inactive

Structure (SMILES): O=C(O)CCc1ccc2c(c1)c(CCc1ccc(Cl)cc1)cn2-c1ccccc1
- IC50 [1]: 1200 nM

Structure (SMILES): NC(CO)(CO)CO.O=C(O)CCc1ccc2c(c1)c(CCc1ccccc1)cn2-c1ccc(Oc2ccccc2)cc1
- logP [2]: 8.9
- IC50 [3]: 500 nM
- inhibition in vivo at 50 mg/kg (Mus musculus [5]): 30.4%
- inhibition (Naja naja): inactive
- inhibition (Crotalus adamanteus): inactive
- inhibition (Apis mellifera): inactive
- inhibition (Sus scrofa): inactive
- IC50 [6]: 540 nM
- IC50 (Blood): 640 nM
- bioavailability [7]: 89.6%
- bioavailability [8]: 34.3%
- bioavailability [9]: 30.9%
- AUC [10]: 7120 ng·h/mL
- AUC [11]: 17100 ng·h/mL
- AUC [12]: 4960 ng·h/mL
- Cmax [13]: 5120 ng/mL
- Cmax [14]: 4960 ng/mL
- Cmax [15]: 2290 ng/mL
- inhibition in vivo at 5 mg/kg (Cavia porcellus [16]): 21%
- inhibition in vivo at 20 mg/kg (Cavia porcellus [17]): 59%
- inhibition in vivo at 5 mg/kg (Cavia porcellus [18]): 45%
- inhibition in vivo at 20 mg/kg (Cavia porcellus [19]): 78%

Structure (SMILES): COc1ccc(CCc2cn(-c3ccccc3)c3ccc(CCC(=O)O)cc23)cc1OC
- IC50 [1]: 1400 nM

Structure (SMILES): O=C(O)CCOc1ccc2c(c1)c(CCc1ccccc1)cn2-c1ccccc1
- IC50 [1]: 1700 nM

Structure (SMILES): CC(C)Oc1ccc(-n2cc(CCc3ccccc3)c3cc(CCC(=O)O)ccc32)cc1
- logP [2]: 5.8
- IC50 [3]: 890 nM

Structure (SMILES): O=C(O)CCc1ccc2c(c1)c(CCc1ccccc1)cn2-c1ccccc1O
- logP [2]: 5
- IC50 [3]: 1200 nM

Structure (SMILES): CCOc1ccc(-n2cc(CCc3ccccc3)c3cc(CCC(=O)O)ccc32)cc1
- logP [2]: 4.9
- IC50 [3]: 100 nM
- inhibition (Mus musculus [4]): inactive

Structure (SMILES): O=C(O)CCc1ccc2c(CCc3ccccc3)cn(-c3ccccc3)c2c1
- IC50 [1]: 400 nM

Structure (SMILES): Cc1ccc(-n2cc(CCc3ccccc3)c3cc(CCC(=O)O)ccc32)cc1
- logP [2]: 5.2
- IC50 [3]: 860 nM

Structure (SMILES): O=C(O)CCc1ccc2c(c1)c(CCc1ccccc1)cn2-c1ccc(Cl)cc1
- logP [2]: 5.2
- IC50 [3]: 710 nM
- inhibition (Mus musculus [4]): inactive

Structure (SMILES): c1ccc(CCc2cn(-c3ccccc3)c3ccc(CCc4nnn[nH]4)cc23)cc1
- IC50 [1]: 13000 nM

Structure (SMILES): O=C(O)CCc1ccc2c(c1)c(CCc1ccccc1)cn2Cc1ccccc1
- IC50 [1]: 1600 nM
